Experimental data from ChEMBL document CHEMBL1144442, “Identification from a positional scanning peptoid library of in vivo active compounds that neutralize bacterial endotoxins” (J Med Chem, 2005).
Residues, ends and D or L forms follow the SMILES beside them.

Legend:
Mus musculus [1] = organism: Mus musculus; assay: In vitro inhibitory concentration necessary to neutralize Escherichia coli 1,4''-diphosphoryl lipid A; format: functional, organism-based
Method in brief: (§1)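 Chromogenic Limulus amebocyte lysate assay, which detects free LPS or diphosphoryl lipid A left unneutralized by the test compound. Compounds were tested by 2-fold serial dilution. IC50 is the concentration that neutralizes 50% of the LPS or lipid A in vitro.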

Mus musculus [2] = assay: Ratio of percent of Tumor necrosis factor alpha measured in the presence with respect to that measured when animals were treated only with LPS;Mice were intraperitoneally injected with 10 ug of LPS alone or premixed with 20 ug of each compound; format: functional
Method in brief: (§2)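 Mice were given 10 µg LPS ip, either alone or premixed with 20 µg compound in PBS containing 40% DMSO. Mice were bled after 1 h and serum TNF-α was measured by ELISA. Values are % of the TNF-α in mice given LPS alone (100%), as mean ± SD of seven mice per group.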

Mus musculus [3] = organism: Mus musculus; assay: In vitro inhibitory concentration necessary to neutralize Gram-negative bacterial lipopolysaccharide in mouse model; format: functional, organism-based; method in brief: as §1
Mus musculus [4] = assay: Ratio of percent of Tumor necrosis factor alpha measured in the presence with respect to that measured when animals were treated only with LPS;Mice were intraperitoneally injected with 10 ug of LPS alone or premixed with 20 ug of each compound;ND= Not determined; format: functional; method in brief: as §2
Mus musculus [5] = assay: Ratio of percent of Tumor necrosis factor alpha measured in the presence with respect to that measured when animals were treated only with LPS;Mice were intraperitoneally injected with 10 ug of LPS alone or premixed with 100 ug of compound; format: functional, organism-based
Method in brief: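 Mice were given 10 µg LPS ip, alone or premixed with the test agent (peptoids 20 µg in PBS with 40% DMSO; polymyxin B or LALF-14 100 µg). Sera were collected after 1 h and TNF-α measured by ELISA. Values are % of the LPS-only TNF-α level, mean ± SD, seven mice per group.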

Row | Molecule | IC50 (Mus musculus [1]) | Ratio (Mus musculus [2]) | IC50 (Mus musculus [3]; Mus musculus) | further results
1 | COc1ccc(CCN(CC(=O)N(CCC(c2ccccc2)c2ccccc2)CC(N)=O)C(=O)CNCCC(c2ccccc2)c2ccccc2)cc1 | > 250 µM | 10 | 50 µM | –
2 | CC(C)C[C@@H]1NC(=O)[C@H](CCCN=C(N)N)NC(=O)[C@H](CCCN=C(N)N)NC(=O)[C@H](Cc2ccccc2)NC(=O)[C@H]([C@@H](C)O)NC(=O)[C@@H]2CCCN2C(=O)[C@H](CCCCN)NC(=O)[C@@H](NC(=O)CN)CSSC[C@@H](C(=O)NCC(=O)O)NC(=O)[C@H](CCCCN)NC(=O)[C@H](Cc2ccc(O)cc2)NC(=O)[C@H](CCCCN)NC(=O)[C@H](Cc2c[nH]c3ccccc23)NC(=O)[C@H](CCCCN)NC1=O (HELM PEPTIDE1{G.C.K.P.T.F.R.R.L.K.W.K.Y.K.C.G}$PEPTIDE1,PEPTIDE1,2:R3-15:R3$$$V2.0) [listing 1 of 2 here] | – | – | – | Ratio (Mus musculus [4]): 67
3 | NC(=O)CN(CCC(c1ccccc1)c1ccccc1)C(=O)CN(CCC(c1ccccc1)c1ccccc1)C(=O)CNCC1CCCO1 (stereo unspecified) [TRIMER I] | 250 µM | 71 | 40 µM | –
4 | POLYMYXIN B [listing 1 of 2 here] | – | – | – | Ratio (Mus musculus [5]): 5
5 | CC(C)C[C@@H]1NC(=O)[C@H](CCCN=C(N)N)NC(=O)[C@H](CCCN=C(N)N)NC(=O)[C@H](Cc2ccccc2)NC(=O)[C@H]([C@@H](C)O)NC(=O)[C@@H]2CCCN2C(=O)[C@H](CCCCN)NC(=O)[C@@H](NC(=O)CN)CSSC[C@@H](C(=O)NCC(=O)O)NC(=O)[C@H](CCCCN)NC(=O)[C@H](Cc2ccc(O)cc2)NC(=O)[C@H](CCCCN)NC(=O)[C@H](Cc2c[nH]c3ccccc23)NC(=O)[C@H](CCCCN)NC1=O (HELM PEPTIDE1{G.C.K.P.T.F.R.R.L.K.W.K.Y.K.C.G}$PEPTIDE1,PEPTIDE1,2:R3-15:R3$$$V2.0) [listing 2 of 2 here] | 40 µM | – | 64 µM | –
6 | POLYMYXIN B [listing 2 of 2 here] | – | – | – | IC50 (Mus musculus [3]): < 0.0001 µM
